Results from ChEMBL document CHEMBL1135730, “Nanomolar small molecule inhibitors for alphav(beta)6, alphav(beta)5, and alphav(beta)3 integrins” (J Med Chem, 2002).
pIC50: −log10 of the molar value.

Columns and labels:
Integrin alpha-V/beta-3 [1] = molecular target: T1, Integrin alpha-V/beta-3 (Homo sapiens, UniProt P05106+P06756); assay: Inhibition of integrin alpha-v/beta-3 mediated M21 cell adhesion to vitronectin with monoclonal antibody P1F6; type: functional, cell-based
Outline: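 M21 human melanoma cells were freshly harvested and plated on vitronectin-coated surfaces into serial inhibitor dilutions, with αvβ5-blocking mAb P1F6 present so attachment is αvβ3-dependent. Attached cells were counted after 1 h by lysosomal hexosaminidase. IC50 by curve fitting, mean of two independent determinations.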

Integrin alpha-V/beta-3 [2] = molecular target: T1, Integrin alpha-V/beta-3; assay: Inhibition of vitronectin binding to recombinant human alphaV-beta3 integrin; type: protein-complex assay
Outline: (§1)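 Isolated-integrin ELISA. Plates were coated by adsorption from neutral buffer with 1 µg mL^-1 integrin: recombinant human αvβ3, αvβ5 or αvβ6, or αIIbβ3 isolated from human platelets. The plate was blocked with BSA. Biotinylated ligand (1 µg mL^-1) was added with serial inhibitor dilutions: human serum vitronectin for αvβ3/αvβ5, fibronectin for αvβ6, fibrinogen for αIIbβ3. Bound biotin was detected with peroxidase anti-biotin and TMB.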

Integrin alpha-V/beta-5 [3] = molecular target: T2, Integrin alpha-V/beta-5 (Homo sapiens, UniProt P06756+P18084); assay: Inhibition of vitronectin binding to recombinant human alphaV-beta5 integrin; type: protein-complex assay; outline: as §1
T2 sequence (P06756 31-889 limits assumed): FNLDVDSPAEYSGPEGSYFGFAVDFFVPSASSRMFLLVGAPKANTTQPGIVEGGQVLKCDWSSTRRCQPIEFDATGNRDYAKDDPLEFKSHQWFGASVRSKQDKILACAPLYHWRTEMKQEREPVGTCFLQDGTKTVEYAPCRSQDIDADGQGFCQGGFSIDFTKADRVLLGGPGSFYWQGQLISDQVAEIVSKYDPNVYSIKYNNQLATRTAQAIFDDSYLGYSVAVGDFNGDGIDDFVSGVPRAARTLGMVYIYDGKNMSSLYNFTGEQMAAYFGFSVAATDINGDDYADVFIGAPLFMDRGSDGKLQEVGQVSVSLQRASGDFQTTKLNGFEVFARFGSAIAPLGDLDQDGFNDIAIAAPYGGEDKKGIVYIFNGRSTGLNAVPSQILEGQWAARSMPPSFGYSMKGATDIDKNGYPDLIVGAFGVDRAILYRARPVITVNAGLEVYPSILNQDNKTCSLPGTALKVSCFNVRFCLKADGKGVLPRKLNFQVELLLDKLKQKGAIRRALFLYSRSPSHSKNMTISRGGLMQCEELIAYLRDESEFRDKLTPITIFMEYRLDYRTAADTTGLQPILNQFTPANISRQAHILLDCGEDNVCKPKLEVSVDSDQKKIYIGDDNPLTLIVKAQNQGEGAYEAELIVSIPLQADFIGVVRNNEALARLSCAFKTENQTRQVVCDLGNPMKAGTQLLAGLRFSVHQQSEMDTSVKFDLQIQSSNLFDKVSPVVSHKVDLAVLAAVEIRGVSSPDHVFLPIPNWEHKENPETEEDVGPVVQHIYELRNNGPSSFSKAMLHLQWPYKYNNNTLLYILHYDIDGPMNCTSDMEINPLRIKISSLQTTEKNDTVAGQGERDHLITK
T2 sequence (P06756 891-1048 limits assumed): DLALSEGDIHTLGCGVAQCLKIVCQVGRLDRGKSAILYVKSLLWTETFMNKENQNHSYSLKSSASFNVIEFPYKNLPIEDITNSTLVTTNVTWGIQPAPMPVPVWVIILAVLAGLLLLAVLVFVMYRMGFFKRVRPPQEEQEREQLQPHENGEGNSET
T2 sequence (P18084 24-799 limits assumed): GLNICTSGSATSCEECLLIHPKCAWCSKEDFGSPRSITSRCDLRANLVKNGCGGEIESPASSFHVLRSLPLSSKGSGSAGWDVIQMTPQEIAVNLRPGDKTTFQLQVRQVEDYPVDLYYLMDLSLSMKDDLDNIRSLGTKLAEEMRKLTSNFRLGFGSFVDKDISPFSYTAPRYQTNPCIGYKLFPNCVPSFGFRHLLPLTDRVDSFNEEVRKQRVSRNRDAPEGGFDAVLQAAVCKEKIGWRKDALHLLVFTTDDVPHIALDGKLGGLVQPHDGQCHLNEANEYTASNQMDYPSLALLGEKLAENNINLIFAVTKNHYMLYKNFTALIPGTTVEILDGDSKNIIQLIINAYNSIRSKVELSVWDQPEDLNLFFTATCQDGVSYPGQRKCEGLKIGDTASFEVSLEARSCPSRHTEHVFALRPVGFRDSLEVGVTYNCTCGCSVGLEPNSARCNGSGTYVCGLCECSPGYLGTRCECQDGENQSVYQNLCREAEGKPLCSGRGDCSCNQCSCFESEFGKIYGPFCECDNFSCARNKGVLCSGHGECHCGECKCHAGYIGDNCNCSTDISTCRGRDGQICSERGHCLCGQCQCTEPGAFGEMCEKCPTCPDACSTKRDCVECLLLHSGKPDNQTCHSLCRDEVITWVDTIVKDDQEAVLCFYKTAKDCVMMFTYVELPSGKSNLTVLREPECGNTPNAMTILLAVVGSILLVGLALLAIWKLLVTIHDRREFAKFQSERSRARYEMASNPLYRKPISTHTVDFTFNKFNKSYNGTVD

Integrin alpha-V/beta-6 [4] = molecular target: T3, Integrin alpha-V/beta-6 (Homo sapiens, UniProt P06756+P18564); assay: Inhibition of fibronectin binding to recombinant human alphaV-beta6 integrin; type: protein-complex assay; outline: as §1
T3 sequence (P06756 31-889 limits assumed): as the sequence (P06756 31-889 limits assumed) above
T3 sequence (P06756 891-1048 limits assumed): as the sequence (P06756 891-1048 limits assumed) above
T3 sequence (P18564 22-788 limits assumed): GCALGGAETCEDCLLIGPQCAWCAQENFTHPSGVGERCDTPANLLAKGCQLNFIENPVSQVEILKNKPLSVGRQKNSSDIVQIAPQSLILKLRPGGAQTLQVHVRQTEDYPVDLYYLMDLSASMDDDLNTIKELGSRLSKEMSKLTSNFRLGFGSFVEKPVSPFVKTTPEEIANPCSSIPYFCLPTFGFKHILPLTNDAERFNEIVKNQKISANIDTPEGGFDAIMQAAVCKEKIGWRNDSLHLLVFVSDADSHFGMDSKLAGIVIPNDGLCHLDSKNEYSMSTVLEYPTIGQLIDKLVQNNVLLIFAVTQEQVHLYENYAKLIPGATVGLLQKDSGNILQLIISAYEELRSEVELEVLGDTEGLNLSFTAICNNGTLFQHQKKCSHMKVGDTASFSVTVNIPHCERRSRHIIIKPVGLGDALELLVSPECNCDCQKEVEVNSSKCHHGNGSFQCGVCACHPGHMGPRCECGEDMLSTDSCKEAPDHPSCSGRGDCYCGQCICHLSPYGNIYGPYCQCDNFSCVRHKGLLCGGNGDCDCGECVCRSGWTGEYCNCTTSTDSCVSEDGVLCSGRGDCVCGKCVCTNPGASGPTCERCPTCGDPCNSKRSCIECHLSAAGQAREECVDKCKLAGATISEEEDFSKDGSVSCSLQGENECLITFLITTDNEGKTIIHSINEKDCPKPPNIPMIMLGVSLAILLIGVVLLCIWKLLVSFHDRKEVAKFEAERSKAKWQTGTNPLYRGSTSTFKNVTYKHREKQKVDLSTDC

Integrin alpha-V/beta-6 [5] = molecular target: T3, Integrin alpha-V/beta-6; assay: Inhibition of integrin alpha-v/beta-6 mediated UCLAP-3 cell adhesion to fibronectin; type: functional, cell-based
Integrin alpha-V/beta-5 [6] = molecular target: T2, Integrin alpha-V/beta-5; assay: Inhibition of integrin alpha-v/beta-5 mediated UCLAP-3 cell adhesion on vitronectin; type: functional, cell-based
Outline: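 UCLAP-3 human lung adenocarcinoma cells attach to vitronectin exclusively via αvβ5. Freshly harvested cells were plated on vitronectin-coated surfaces into serial inhibitor dilutions. Attachment was measured at 1 h by lysosomal hexosaminidase cell count. IC50 by curve fitting, mean of two independent determinations.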

[7] = molecular target: Integrin alpha-IIb/beta-3 (Homo sapiens, UniProt P05106+P08514); assay: Inhibition of fibrinogen binding to human platelet glycoprotein alpha IIb beta3 integrin
Integrin alpha-IIb/beta-3, sequence (P05106 27-788 limits assumed): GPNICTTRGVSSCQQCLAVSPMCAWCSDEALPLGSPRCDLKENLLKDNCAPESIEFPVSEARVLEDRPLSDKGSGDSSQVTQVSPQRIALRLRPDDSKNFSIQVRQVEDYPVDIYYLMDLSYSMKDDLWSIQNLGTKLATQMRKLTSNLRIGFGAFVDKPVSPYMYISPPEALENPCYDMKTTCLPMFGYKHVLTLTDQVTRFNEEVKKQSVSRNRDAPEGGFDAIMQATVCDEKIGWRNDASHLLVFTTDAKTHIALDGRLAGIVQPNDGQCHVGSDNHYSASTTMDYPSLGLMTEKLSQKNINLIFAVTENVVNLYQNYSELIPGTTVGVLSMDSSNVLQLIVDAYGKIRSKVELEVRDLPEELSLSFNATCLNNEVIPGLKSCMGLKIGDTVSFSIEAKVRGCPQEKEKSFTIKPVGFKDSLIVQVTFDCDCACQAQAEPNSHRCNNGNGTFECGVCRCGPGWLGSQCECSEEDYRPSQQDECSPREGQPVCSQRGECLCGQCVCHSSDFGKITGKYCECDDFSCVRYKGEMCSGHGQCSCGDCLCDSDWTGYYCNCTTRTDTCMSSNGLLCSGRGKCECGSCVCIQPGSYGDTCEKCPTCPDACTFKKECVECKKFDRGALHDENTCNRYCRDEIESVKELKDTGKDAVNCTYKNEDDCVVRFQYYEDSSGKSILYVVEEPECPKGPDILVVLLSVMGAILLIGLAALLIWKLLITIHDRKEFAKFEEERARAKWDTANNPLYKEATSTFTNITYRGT
Integrin alpha-IIb/beta-3, sequence (P08514 32-887 limits assumed): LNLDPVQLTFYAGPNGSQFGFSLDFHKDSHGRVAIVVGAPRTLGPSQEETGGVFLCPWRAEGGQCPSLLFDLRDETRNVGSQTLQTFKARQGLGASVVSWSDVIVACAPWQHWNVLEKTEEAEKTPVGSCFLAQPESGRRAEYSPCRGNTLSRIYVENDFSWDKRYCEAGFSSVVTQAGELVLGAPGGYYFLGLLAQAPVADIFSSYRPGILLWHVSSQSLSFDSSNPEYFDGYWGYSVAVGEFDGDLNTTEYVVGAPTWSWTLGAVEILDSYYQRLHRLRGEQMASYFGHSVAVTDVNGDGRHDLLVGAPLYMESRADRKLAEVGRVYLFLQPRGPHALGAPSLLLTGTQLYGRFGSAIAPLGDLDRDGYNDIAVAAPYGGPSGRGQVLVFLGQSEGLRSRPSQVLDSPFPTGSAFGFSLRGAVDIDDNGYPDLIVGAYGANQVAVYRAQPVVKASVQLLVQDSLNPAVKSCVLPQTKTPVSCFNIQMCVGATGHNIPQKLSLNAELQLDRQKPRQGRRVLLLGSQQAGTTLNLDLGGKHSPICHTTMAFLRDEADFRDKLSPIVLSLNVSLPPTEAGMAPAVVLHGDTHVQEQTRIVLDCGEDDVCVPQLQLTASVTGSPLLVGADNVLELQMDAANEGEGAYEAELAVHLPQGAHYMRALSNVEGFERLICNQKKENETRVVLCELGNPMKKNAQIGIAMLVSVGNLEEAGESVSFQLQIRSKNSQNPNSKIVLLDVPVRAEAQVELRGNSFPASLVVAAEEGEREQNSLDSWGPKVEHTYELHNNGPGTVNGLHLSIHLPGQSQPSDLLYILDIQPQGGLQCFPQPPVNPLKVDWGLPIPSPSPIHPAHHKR
Integrin alpha-IIb/beta-3, sequence (P08514 891-1039 limits assumed): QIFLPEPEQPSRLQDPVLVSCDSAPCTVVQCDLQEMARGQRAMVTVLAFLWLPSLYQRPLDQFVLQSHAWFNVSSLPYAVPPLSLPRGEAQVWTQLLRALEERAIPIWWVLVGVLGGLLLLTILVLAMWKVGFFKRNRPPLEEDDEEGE

T1 sequence (P05106 27-788 limits assumed): as the sequence (P05106 27-788 limits assumed) above
T1 sequence (P06756 31-889 limits assumed): as the sequence (P06756 31-889 limits assumed) above
T1 sequence (P06756 891-1048 limits assumed): as the sequence (P06756 891-1048 limits assumed) above

Compound | pIC50 (Integrin alpha-V/beta-3 [1]) | pIC50 (Integrin alpha-V/beta-3 [2]) | pIC50 (Integrin alpha-V/beta-5 [3]) | pIC50 (Integrin alpha-V/beta-6 [4]) | pIC50 (Integrin alpha-V/beta-6 [5]) | pIC50 (Integrin alpha-V/beta-5 [6]) | pIC50 [7]
Cc1ccnc(NCCCCCCC(=O)NC(CC(=O)O)c2cccc([N+](=O)[O-])c2)c1 (centres undefined) | < 4.30 | 7.28 | 5.80 | 7.21 | 5.68 | 4.68 | 6.24
C[C@H]1C(=O)N[C@@H](CCCN=C(N)N)C(=O)NCC(=O)N[C@@H](CC(=O)O)C(=O)N[C@H](Cc2ccccc2)C(=O)N1C | 5.41 |  | 6.18 | 5.62 | 4.43 | 5.89 | 5.22
Cc1ccnc(NCCCC(=O)NCC(=O)NC(CC(=O)O)c2ccc(-c3cccc4ccccc34)cc2)c1 (centres undefined) | 5.52 | 8.10 | 5.29 | 10.40 | 6.70 | 4.70 | 5.37
Cc1ccnc(NCCCCC(=O)NCC(=O)NC(CC(=O)O)c2cc(Cl)cc(Cl)c2)c1 (centres undefined) | 4.80 | 7.28 | 6.46 | 9.40 | 6.52 | 5.70 | < 5.00
Cc1ccnc(NCCCC(=O)NCC(=O)NC(CC(=O)O)c2cccc(OC(F)(F)F)c2)c1 (centres undefined) | 4.62 | 7.85 | 7.41 | 9.82 | 7.52 | 4.57 | < 5.00
Cc1ccnc(NCCCCC(=O)NNC(=O)CC(CC(=O)O)c2cc(Cl)cc(Cl)c2)c1 (centres undefined) | 4.70 | 8.22 | 5.24 | 7.36 | 5.80 | 4.74 | < 5.00

Continued, values first:

pIC50 (Integrin alpha-V/beta-3 [1]) | pIC50 (Integrin alpha-V/beta-3 [2]) | pIC50 (Integrin alpha-V/beta-5 [3]) | pIC50 (Integrin alpha-V/beta-6 [4]) | pIC50 (Integrin alpha-V/beta-6 [5]) | pIC50 (Integrin alpha-V/beta-5 [6]) | pIC50 [7] | Compound
6.01 | 8.40 | 5.06 | 7.28 | 5.42 | 4.62 | 5.52 | Cc1ccnc(NCCCCC(=O)NNC(=O)CC(CC(=O)O)c2ccc(-c3ccccc3)cc2)c1 (centres undefined)
4.92 | 7.19 | 5.60 | 8.77 | 6.52 | 5.30 | < 5.00 | Cc1ccnc(NCCCCC(=O)NNC(=O)NC(CC(=O)O)c2cc(Cl)cc(Cl)c2)c1 (centres undefined)
5.16 | 7.89 | 7.38 | 8.40 | 7.05 | 5.92 | 5.14 | O=C(O)CC(NC(=O)CNC(=O)CCCNc1ccccn1)c1cccc([N+](=O)[O-])c1 (centres undefined)
< 4.30 |  | 7.59 | 6.34 | 5.02 | 4.37 |  | N=C(N)NCCCCC(=O)NNC(=O)NC(CC(=O)O)c1ccccc1 (centres undefined)
5.02 | 9.35 | 5.57 | 9.22 | 7.00 | 4.59 | 5.39 | O=C(O)CC(NC(=O)CNC(=O)CCCCNc1ccccn1)c1ccc(-c2ccccc2)cc1 (centres undefined)
